Reference: PubChem BioAssay
Records with an inconclusive call do not appear. Calls of active or inactive are those of the source.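 How the source made its calls, unless noted: active means growth inhibition above 25% in both replicates, a cutoff set 3 SD above the mean; inconclusive means above 25% in only one replicate; inactive means the rest.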

Legend:
[1] = OD615 S. cerevisiae growth inhibition, permissive medium, pilot counter-assay, permissive growth control for S. cerevisiae lifespan shortening project (AID 705); details: OD615, 24 h, at 10 µM, hits give high values
Summary of the method: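 assay system = Saccharomyces cerevisiae strain carrying genetically modified DeaD replicative-lifespan system | technique = absorbance (optical density) at 615 nm | buffer or medium = permissive raffinose/galactose medium | timing = cells pre-grown 4 h, then 24 h compound exposure, 30 °C humidified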

[2] = Restrictive medium S. cerevisiae growth inhibition, OD615, pilot screen of yeast lifespan reduction project, restrictive growth control (AID 706;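 active means growth inhibition above a set limit, 3 SD over mean compound inhibition, in both replicates, cut at about 43% in these data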;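 further: modified DeaD lifespan yeast strain shifted to restrictive glucose medium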); details: OD615, 48 h, at 10 µM, hits give high values
Summary of the method: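 System: modified S. cerevisiae. Buffer or medium: CSMM-D glucose medium. Incubation: 4 h pre-growth plus 48 h compound exposure, 30 °C. Detection: absorbance (optical density) measured at 615 nm.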

[3] = viability gain of MRP-1-high H69AR cells under doxorubicin, pilot screen, MRP-1 activator project, CellTiter-Glo, duplicate (AID 807;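 active means viability increase at or above a cutoff of the median across tested compounds plus 3 SD, cut at about 8.5% in these data, passing the limit was not always enough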;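 further: compound pretreatment 18-22 h then 72 h combined with doxorubicin; 0% = doxorubicin alone and 100% = vehicle without doxorubicin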); details: H69AR viability with doxorubicin, CellTiter-Glo luminescence; at 10 µM; hits give high values
[4] = growth suppression of beta-catenin knockout HCT116, pilot screen, human colon tumor cells (AID 823;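 active means cell viability at or below a set limit in both duplicate runs, the limit being the all-compound median minus 4 SD, cut at about 23% in these data, passing the limit was not always enough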;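 further: 0% = wells killed by 20 µM Hyamine and 100% = untreated DMSO cell wells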); details: CellTiter-Glo, 60 h, at 10 µM, hits give low values
[5] = growth suppression of PTEN-deleted HCT116, pilot screen, cell-based, HCT116 clonal line, CellTiter-Glo (AID 824;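 active means viability at or below 27.92% in each of two runs, the all-compound median minus 4 SD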;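 further: 0% = 20 µM Hyamine control and 100% = vehicle cell control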); details: 60 h, at 10 µM, hits give low values
[6] = RAM signaling pathway blockade in yeast – S. cerevisiae, Pdr1DBD-CYC8 efflux-inhibited sensitized strain, primary screen (AID 1298;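 active means RAM network inhibition above 8.4% in each of two replicates, 3 SD over the compound average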;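 further: 0% = DMSO untreated cells without growth and 100% = 10 µM 1-NA-PP1 full growth; higher means more yeast growth rescued from 5-FOA killing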); details: S. cerevisiae cbk1-as DSE1-URA3 strain, 5-FOA growth OD615, 2 d; at 50 µM; hits give high values

Structure (SMILES)	growth inhibition [1]	growth inhibition [2]	viability increase [3]	viability [4]	viability [5]	RAM network inhibition [6]
FC(F)(F)c1nc(N2CCN(c3ccccc3)CC2)nc2c1CCCCC2	-16.6% (inactive)	-18.3% (inactive)	-0.3% (inactive)	72.5% (inactive)	73.4% (inactive)	9.39% (inactive)
CCCCOc1ccc(S(=O)(=O)Nc2cc(OC)ccc2OC)cc1	-1.52% (inactive)	-16.5% (inactive)	0.92% (inactive)	54.8% (inactive)	71.3% (inactive)	7.83% (inactive)
COc1ccc(-c2cn3c(C)c(C(=O)N4CCN(c5ccc(F)cc5)CC4)sc3n2)cc1	-0.17% (inactive)	-2.07% (inactive)	0.81% (inactive)	101% (inactive)	103% (inactive)	5.28% (inactive)
CCOC(=O)N1CCC(N2C(=O)c3ccc(C(=O)Nc4ccc(F)cc4F)cc3C2=O)CC1	-2.61% (inactive)	-7.76% (inactive)	-6.61% (inactive)	91.1% (inactive)	94.4% (inactive)	4.78% (inactive)
C#CCSc1nnc(-c2c[nH]c3ccccc23)n1C	0.22% (inactive)	8.42% (inactive)	-2.77% (inactive)	98.3% (inactive)	93.5% (inactive)	-0.92% (inactive)
CC1Cn2c(nnc2-c2ccccc2O)S1 (configuration not stated)	-13.6% (inactive)	-21.9% (inactive)	-1.33% (inactive)	115% (inactive)	98.2% (inactive)	5.23% (inactive)
CC(=O)NCc1cn2c(C)csc2n1	-16.9% (inactive)	-3.26% (inactive)	-3.88% (inactive)	98.1% (inactive)	90% (inactive)	3.01% (inactive)
COc1ccc(-n2c(SCC(=O)N3CCCC3)nc3c([nH]c4ccccc43)c2=O)cc1	-20.2% (inactive)	-19.5% (inactive)	-3.04% (inactive)	105% (inactive)	93.7% (inactive)	1.9% (inactive)
Cc1cc(=S)cc(C)n1CCCn1ccnc1	-1.13% (inactive)	-26.5% (inactive)	-0.81% (inactive)	103% (inactive)	99.7% (inactive)	3.26% (inactive)
O=C(Nc1nc(-c2nc3ccccc3s2)cs1)C1COc2ccccc2O1 (configuration not stated)	2.93% (inactive)	-0.5% (inactive)	-2.5% (inactive)	96.8% (inactive)	91.3% (inactive)	2.13% (inactive)
O=C(CCc1nc2ccccc2[nH]1)Nc1ccc2c(c1)OCCO2	-17.1% (inactive)	-18.4% (inactive)	-2.36% (inactive)	94.2% (inactive)	94.8% (inactive)	0.89% (inactive)
CCOC(=O)C1CCN(C(C(=O)NC2CCCCC2)c2ccc(OC)cc2)CC1 (configuration not stated)	-4.53% (inactive)	-11.7% (inactive)	-1.91% (inactive)	93.2% (inactive)	88.6% (inactive)	3.74% (inactive)
COc1ccc(N2CCN(C(=O)c3cc4c(-c5ccc(Cl)cc5)nn(C)c4s3)CC2)cc1	2.67% (inactive)	-4.22% (inactive)	-3.45% (inactive)	78.6% (inactive)	71.4% (inactive)	3.98% (inactive)
CCn1c(=O)c2cc(C(=O)NCc3cccs3)sc2c2ccccc21	-11.3% (inactive)	-8.09% (inactive)	-5.17% (inactive)	102% (inactive)	95.9% (inactive)	4.3% (inactive)
Cc1ccc2oc(-c3ccc(NC(=O)CC(C)C)cc3)nc2c1	-9.28% (inactive)	-6.46% (inactive)	-0.39% (inactive)	102% (inactive)	92.6% (inactive)	7.81% (inactive)
CSc1cccc(NS(=O)(=O)c2ccc3c(c2)oc(=O)n3C)c1	-0.15% (inactive)	7.23% (inactive)	-1.75% (inactive)	85.3% (inactive)	81% (inactive)	4.49% (inactive)

Structure (SMILES)	growth inhibition [1]	growth inhibition [2]	viability increase [3]	viability [4]	viability [5]	RAM network inhibition [6]
COc1cc(OC)c(NS(=O)(=O)c2coc(C(N)=O)c2)cc1Cl	-4.63% (inactive)	-4.55% (inactive)	-3.53% (inactive)	105% (inactive)	95.8% (inactive)	6.88% (inactive)
Clc1ccc(-c2nnc(SCc3nc(-c4ccccc4)no3)o2)cc1	-10.1% (inactive)	-9.97% (inactive)	-3.34% (inactive)	99.2% (inactive)	91.7% (inactive)	4.9% (inactive)
COC(=O)c1cc(=O)[nH]c(SCc2cccc(C)c2)n1	-9.72% (inactive)	-0.94% (inactive)	-3.27% (inactive)	102% (inactive)	101% (inactive)	6.8% (inactive)
COc1ccc(-c2cc(C(F)(F)F)nc(S(C)(=O)=O)n2)cc1OC	-23.4% (inactive)	-9.75% (inactive)	-7.11% (inactive)	14.5% (active)	48.7% (inactive)	-0.26% (inactive)
Cc1ccc(CN2CCNC(=O)C2CC(=O)O)cc1 (configuration not stated)	2.7% (inactive)	-8.03% (inactive)	-1.2% (inactive)	97.3% (inactive)	92.4% (inactive)	0.83% (inactive)
CCCCCCSc1cc(C)nc2ncnn12	-19% (inactive)	2.92% (inactive)	-0.06% (inactive)	93.6% (inactive)	83.2% (inactive)	0.21% (inactive)
Cc1ccc(NC(=O)CSc2nnc(Cn3c(=O)sc4ccccc43)n2C)cc1	-5.8% (inactive)	-12.1% (inactive)	-1.58% (inactive)	93.6% (inactive)	96.4% (inactive)	8.73% (inactive)
O=C(Nc1nc2c(s1)CCCC2)c1cccnc1	-5.66% (inactive)	-5.07% (inactive)	0.28% (inactive)	100% (inactive)	92.2% (inactive)	1.3% (inactive)
CCCOCCOC(=O)c1[nH]c2c(c1C)C(=O)CC(c1cc(OC)ccc1OC)C2 (configuration not stated)	-12.2% (inactive)	-4.79% (inactive)	-4.21% (inactive)	17.3% (active)	20.6% (active)	8.16% (inactive)
Cc1cc2cc(CNC(=O)C3CCCC3)ccc2n1C	-3.94% (inactive)	-10.2% (inactive)	0.45% (inactive)	103% (inactive)	91% (inactive)	2.97% (inactive)
Cc1ccc2oc(=O)c3cnn(CC(=O)NCCc4ccsc4)c3c2c1	3.75% (inactive)	-1.42% (inactive)	-2.89% (inactive)	90.7% (inactive)	85.7% (inactive)	3.42% (inactive)
Cc1cc2cc(CNC(=O)c3ccc(S(=O)(=O)N4CCOCC4)cc3)ccc2[nH]1	-5.21% (inactive)	-10.8% (inactive)	0.86% (inactive)	99.5% (inactive)	96.2% (inactive)	5.69% (inactive)
CCSC(C)CC1C/C(=N/O)c2c(CC)noc2C1 (configuration not stated)	-0.005% (inactive)	-4.39% (inactive)	5.22% (inactive)	93.6% (inactive)	94.2% (inactive)	0.17% (inactive)
COc1ccc(CCn2c(N)c(S(=O)(=O)c3cccs3)c3nc4ccccc4nc32)cc1OC	-4.55% (inactive)	-27.6% (inactive)	-2.53% (inactive)	91.6% (inactive)	85.1% (inactive)	8.59% (inactive)
CCC(=O)N1c2ccccc2-c2nnc(SC)nc2OC1c1ccc(OC)c(OC)c1 (configuration not stated)	-7.65% (inactive)	-7.5% (inactive)	-2.71% (inactive)	102% (inactive)	94.1% (inactive)	1.85% (inactive)
COc1ccccc1-c1cc(C(F)(F)F)nc(N2CCOCC2)n1	-8.95% (inactive)	-13.9% (inactive)	-0.29% (inactive)	78.8% (inactive)	82.5% (inactive)	7.23% (inactive)
